In the array DNA melting data of Ke et al. (doi:10.1101/2024.01.08.574731):

Assays:
[1] = melting temperature; fluorescence melt of hairpins on a sequencing array, two-state fit, raised by 9.35 °C to match UV melts; conditions: sodium 0.088 M
Method in brief: (§1)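 Melting temperature and folding enthalpy were derived from bootstrapped two-state fits. The fitted temperatures were raised by 9.35 °C to agree with UV melts, and four replicates were combined by inverse variance. The underlying data were Cy3 fluorescence images of library hairpins, with annealed Cy3 and quencher oligos, on a sequenced MiSeq flow cell in 50 mM Na-HEPES pH 8.0, 25 mM NaCl, taken in 2.5 °C steps up to 60 °C, normalised to pre-quench Cy3 and to control constructs.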

[2] = folding enthalpy; higher = less favourable; fluorescence melt of hairpins on a sequencing array, two-state fit; conditions: sodium 0.088 M
Method in brief: as §1

Sequence | Tm [1] | folding enthalpy [2]
GTAACGCGAAAGCGTAC (((.(((....)))))) | 49 °C | -10.6 kcal/mol
GTCTCTGAAAAGAGAC ((((((....)))))) | 58.1 °C | -33.4 kcal/mol
GGTTTTGGAAACAAGACC (((.(((....))).))) | 42.8 °C | -31.6 kcal/mol
GGGATGGGAAACTATCCC (((((.(....).))))) | 49.8 °C | -30.5 kcal/mol
GGCCTACGAAAGTAAGCC (((.(((....))).))) | 49.5 °C | -35 kcal/mol
GTTTGTCGAAAGACTAAC (((.(((....))).))) | 45.8 °C | -23.9 kcal/mol
GAAATGAAAATTTC (((((....))))) | 30.1 °C | -12.2 kcal/mol
GAAGCCCGAAAGGGTTTC (((.(((....))).))) | 56.2 °C | -34.4 kcal/mol
GGCGTAGGAAACTACGTC (.(((((....))))).) | 52.4 °C | -34.7 kcal/mol
GCCGTGCGAAAGCCTGGC (((..((....))..))) | 56.2 °C | -20.4 kcal/mol
GTATGCGAAAGCAATAC ((((((....))).))) | 49.4 °C | -20.3 kcal/mol
GTTAGACGAAAGTCAAC (((.(((....)))))) | 43 °C | -13.4 kcal/mol
GCCTGAGGAAACTTAGGC ((((.((....)).)))) | 48.8 °C | -31.2 kcal/mol
GTGGGTGGAAACACTCGC (.(.(((....))).).) | 42 °C | -24.7 kcal/mol
GATCTAACGCTAGATC ((((((....)))))) | 38.1 °C | -20.7 kcal/mol
GTCAGCCGAAAGGCAGAC (((.(((....))).))) | 61.9 °C | -24.4 kcal/mol
GATCGAATCTCGATC ((((((...)))))) | 51 °C | -38.2 kcal/mol
GCTGCGCGAAAGCGGCGC ((..(((....)))..)) | 63.7 °C | -15.5 kcal/mol
GGTTAATCGAAAGATACC (((..(((....)))))) | 29.2 °C | -17.1 kcal/mol
GCGTTCGGAAACGAGTGC ((..(((....)))..)) | 41.8 °C | -25.7 kcal/mol
GTAGACGAAAGTCGTTAC ((((((....)))..))) | 34.6 °C | -11 kcal/mol
GAAACCGAAAGGTGGTTC ((((((....)))..))) | 32.3 °C | -11.8 kcal/mol
GTAACAGGAAACTGTTAC (((((((....))))))) | 55.4 °C | -43.6 kcal/mol

Sequence | Tm [1] | folding enthalpy [2]
GGTGCTGGAAACGGTACC (((.(.(....).).))) | 41.2 °C | -35.8 kcal/mol
GGCGTCGAAAGACCGGCC ((((((....)))..))) | 51 °C | -19.4 kcal/mol
GCTACCGAAAGGTTTAGC ((((((....)))..))) | 38.5 °C | -17.6 kcal/mol
GCCTATTCGAAAGAAGGC (((..(((....)))))) | 38.2 °C | -20.6 kcal/mol
GGCATCGCGAAAGCGGCC (((..(((....)))))) | 54.9 °C | -17.4 kcal/mol
GTTGACCCGAAAGGGAAC (((..(((....)))))) | 37.8 °C | -14.3 kcal/mol
GTTGTCGAAAGACAAAC ((((((....))).))) | 48.9 °C | -14.2 kcal/mol
GATCCTTCCCAGGATC ((((((....)))))) | 52 °C | -36.9 kcal/mol
GAAAGCGAAAGCTGTTTC ((((((....)))..))) | 32 °C | -9.68 kcal/mol
GCAATGGGAAACCATCAC (..((((....))))..) | 22.8 °C | -10.7 kcal/mol
GATGGCGGAAACGCCGTC ((.((((....)))).)) | 58.3 °C | -21.4 kcal/mol
GCACACGAAAGTGTCTGC ((((((....)))..))) | 42 °C | -15.3 kcal/mol
GGTCGTGGAAACGCGATC (.(((.(....).))).) | 43.8 °C | -26.9 kcal/mol
GGCGTCTCGAAAGAGGCC (((..(((....)))))) | 53 °C | -33.3 kcal/mol
GTCACCGAAAGGTATGAC ((((((....)))..))) | 40.1 °C | -20.2 kcal/mol
GGTGGCGGAAACGTCGCC ((.(.((....)).).)) | 54.2 °C | -39.9 kcal/mol
GCGGTCGTCCGC ((((....)))) | 56.9 °C | -31.1 kcal/mol
GGCTGCGGAAACGCAACC ((.((((....)))).)) | 54.7 °C | -22.3 kcal/mol
GATCACTTCGGTGATC ((((((....)))))) | 57.4 °C | -40 kcal/mol
GATCAAAAATTGATC ((((((...)))))) | 37 °C | -29.7 kcal/mol
GCGACTTCGAAAGAACGC (((..(((....)))))) | 36.7 °C | -22.4 kcal/mol
GTGTCCGAAAGGAGACAC ((((((....)))..))) | 50.7 °C | -21.7 kcal/mol
GTAAGCGAAAGCTTATAC ((((((....)))..))) | 39.1 °C | -12.2 kcal/mol
